Here are results for four compounds from publication PMC9535606 (Journal of Alzheimer's Disease Reports, 2022).

Structures are written as SMILES.

For data set [1], the system named is primary rat cortical neurons. Kind of data set: 3-NP-induced neurotoxicity, cell survival by counting Hoechst-stained nuclei. Particulars: for Cell Survival (%): 0.5 mM for 24 h prior to 2.5 mM 3-NP for 24 h, Hoechst, % of control; for viability of cultured cortical neurons exposed to 3-NP: then 2.5 mM 3-NP 24 h. It counts as cell-based. The essentials: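 E18 Sprague-Dawley rat cortical neurons (DIV 7–9) were pretreated with test compound for 24 h, then given 2.5 mM 3-NP for 24 h. Cells were fixed in 4% paraformaldehyde and stained with Hoechst 33342 (1:1000 in PBS, 5–15 min). Nuclei with normal morphology were counted. Survival (%) = mean surviving cells ÷ concurrent control × 100%.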

The test system of data set [2] is primary rat cortical neurons. Kind of data set: 3-NP-induced cellular ROS, CellROX fluorescence. It counts as cell-based. The note with it: for ROS level compared with 3-NP-vehicle-treated group: 0.5 mM for 24 h prior to 2.5 mM 3-NP, LiCl p < 0.001, SB p < 0.01, LiBen p < 0.0001. The essentials:
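Primary cortical cultures came from E18 Sprague-Dawley rat cortex and were used at DIV 7–9 (neuron-enriched). Cultures were pretreated with test compound (0, 0.5, 1 or 3 mM) for 24 h, then exposed to 2.5 mM 3-NP for another 24 h. CellROX Green reagent was added, cells were washed with PBS, and ROS were quantified as fluorescence (Ex 485/Em 520 nm), with confocal imaging.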

Data set [3] deals with rat primary cortical neurons. Kind of data set: Mitochondrial respiration, Seahorse XF Cell Mito Stress Test. Particulars: 3 mM. Format: cell-based. Put shortly: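 Rat primary cortical neurons on XF96 plates were pretreated with test compound (3 mM) for 24 h. They were then moved to XF assay medium for 1 h at 37 °C without CO2. Oxygen consumption rate was recorded on an XF96 analyser with serial oligomycin, FCCP and rotenone/antimycin A injections. Basal respiration, ATP production, proton leak and spare capacity were derived; mean ± SD, N=3.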

The test system of data set [4] is rat primary cortical neurons. Kind of data set: Aβ25-35-induced cytotoxicity, cell survival with or without MK-801. Format: cell-based. Particulars: for cell survival rate: 10 μM Aβ25-35 for 2 days, then 1 mM for 4 days; for protective effect against Aβ25-35 in the presence vs absence of MK-801: MK-801 10 μM, SB 1 mM, LiBen 0.5 and 1 mM.
The test system of data set [5] is rat primary cortical neurons. Kind of data set: Neurogenesis, BrdU/NeuN immunostaining after Aβ25-35. Format: cell-based. The note with it: p < 0.0001. The essentials: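 Aβ25-35 was pre-aggregated at 37 °C for 24 h and applied to E18 rat cortical cultures on coverslips for 2 days. Medium was then replaced with BrdU labelling solution plus test compound for 4 days at 37 °C. Cells were fixed in PFA, blocked in 2% BSA, permeabilised with 0.03% Triton X-100 and treated with 2 N HCl. They were stained for BrdU (1:250), NeuN (1:300) and Hoechst. Triple-positive cells were expressed as % of untreated control; mean ± SD, N=3, one-way ANOVA with Student-Newman-Keuls.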

Data set [6] has as its system rat primary cortical neuronal culture. Put plainly: Oxygen glucose deprivation. It counts as cell-based. The essentials:
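For OGD, rat cortical cultures were rinsed into glucose- and pyruvate-free Neurobasal-A and held 1 h at 37 °C/5% CO2. They were then kept under 95% N2/5% CO2 (about 1.0% O2) for 4 h. Test compound was present either for the whole 53 h (0–5 mM) or only for 48 h post-OGD (0–3 mM). Viability was measured by MTT as % of the normoxic untreated control.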

Data set [7] can be described thus: Pharmacokinetics of lithium in rat plasma after single oral dose. It counts as in vivo. Particulars: same molarity. The essentials: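 Male Sprague-Dawley rats (240–260 g, n=6/group) were fasted overnight and given a single gavage dose in PBS. Doses were test compound 255.3 mg/kg or sodium benzoate 287.9 mg/kg plus Li2CO3 74.2 mg/kg (equimolar). Jugular blood was drawn from 0 to 24 h into heparinised tubes, and plasma was separated at 2500×g for 15 min at 4 °C. Plasma was digested overnight in 2–5% nitric acid, filtered, and lithium measured by ICP-MS; concentration-time plots were used; mean ± SD.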

The subject of data set [8] is APP/PS1 mice. Kind of data set: Prepulse inhibition, sensorimotor gating. Format: in vivo, mouse. Put shortly:
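In APP/PS1 mice and WT littermates, test compound in 0.9% saline was given i.p. once daily from 5 months of age. The dose was 256 mg/kg/day for 5 months, then lowered to 200 mg/kg/day. Saline-vehicle groups served as controls. Behavioural testing took place at 5 (pre-dose), 7, 10 and 13 months of age.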

Data set [9] deals with APP/PS1 mice. Kind of data set: Amyloid plaque number in brain, Congo red staining. It counts as in vivo, mouse. The note with it: APP/PS1 mice at 16 months of age, AD/LiBen vs AD/Veh; p < 0.05.
Another data set has as its system WT mice. Kind of data set: Chronic administration safety observations in WT mice. It counts as in vivo, mouse. The essentials: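 Wild-type littermates dosed i.p. once daily from 5 months of age for 8 months with test compound in 0.9% saline (n = 27) or saline vehicle (n = 23). Dose 256 mg/kg/day for 5 months, then 200 mg/kg/day. Barnes maze at 5, 7, 10 and 13 months, scored as probe-trial target-quadrant time over total exploring time. Body weight and survival followed to 16 months.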

The conditions of data set [10]: US FDA and JECFA of WHO; cited from earlier work.
Setting [11] is: 24 h, compared with SB or LiCl treatment.

Compound `O=C(O)CC[N+](=O)[O-]` [3-NP, 3-nitropropionic acid, reference compound] displayed a neuronal cell death in data set [1] (3-NP 2.5 mM alone) of approximately 50%. The “ROS level (fluorescent intensity) increase compared to control” value in data set [2] (3-NP 2.5 mM, 24 h, p < 0.05) is 57.5%.
`O=C([O-])c1ccccc1.[Li+]` [LiBen, lithium benzoate]: the “Cell Survival (%)” value in [1] turned out to be 79.0%. For the same compound, the “viability of cultured cortical neurons exposed to 3-NP” value in data set [1] (LiBen 1 mM 24 h, p < 0.005 vs 3-NP alone) was “significantly increase”. Also, the “viability of cultured cortical neurons exposed to 3-NP” value in [1] (LiBen 3 mM 24 h, p < 0.001 vs 3-NP alone) is recorded as “significantly increase”. Besides, the “viability of cultured cortical neurons in the absence of 3-NP” value in data set [1] (LiBen 1 or 3 mM, no 3-NP) is “the difference was not revealed”. For the same compound, the “ROS level compared with 3-NP-vehicle-treated group” value in data set [2] was “much more significant”. Also, in data set [3] (setting [11]), the ATP production result is on record as “more reduction” and the proton leak result is on record as “more reduction”. In addition, the spare respiratory capacity result in data set [3] (24 h pre-treatment) is recorded as “increasing tendency”. For the same compound, in data set [3] (24 h pre-treatment, did not reach the significant level), the “basal oxygen consumption rate” value is on record as “reduced more basal oxygen consumption rate than the other treatment groups”. Besides, in [4], the cell survival rate stood at 85.1% and the “protective effect against Aβ25-35 in the presence vs absence of MK-801” value is reported as “no differences were observed”. In data set [5] (Aβ25-35 exposure, then 0.5 mM for 4 days), the “neurogenesis (BrdU+/NeuN+ cells) vs corresponding control” value is recorded as “significantly improve neurogenesis”. For the same compound, the “neurogenesis (BrdU+/NeuN+ cells) vs corresponding control” value in data set [5] (No Aβ25-35 exposure, 0.5 mM for 4 days) is “significantly improve neurogenesis”. Besides, in data set [6] (3 mM LiBen present for 53 hrs of the whole culture period), the “OGD-induced cell death / cell viability” value is “significantly recovered and comparable to the normoxia group”. Also, in [6] (5 mM LiBen, 53 hrs), the “cell survival in normoxia group” value is “also reduced” and the “neuroprotective property under OGD” value is on record as “vanished”. The OGD-induced cell death entry in [6] (LiBen 0.3 to 3 mM added for 48 hrs post-OGD, vs 0 mM group) is listed as “significantly alleviates OGD-induced cell death”. In data set [7], the “AUC of lithium compared with the SB + Li2CO3 mixture group” value is “also higher” and the “Cmax of lithium compared with the SB + Li2CO3 mixture group” value was “significantly higher”. Also, the “improvement of PPI deficit” value with APP/PS1 mice [8] (APP/PS1 mice at 13 months of age) is “reached significant level”. Further, the “prepulse inhibition (PPI)” value in the data set with APP/PS1 mice [8] (APP/PS1 mice, i.p. once daily from 5 months of age, tested at 7, 10, 13 months) was “normal PPI at all time points”. In the data set on APP/PS1 mice [9], the “decrease in number of plaques in cortex” value was 21.8% and the “decrease in number of plaques in hippocampus” value is 27.8%. In addition, the “body weight change during the experimental period” value in the data set on WT mice (WT mice, chronic administration) was “without significant body weight change”. In addition, the survival result with WT mice (WT mice, chronic administration, termination time point of the experiment) is recorded as “at least 16 months”. Moreover, the “toxicity of chronic use” value in the data set with WT mice (within the tested dose range (256, later 200 mg/kg/day i.p.)) is “did not display any toxicity”.
For `[Cl-].[Li+]` [LiCl, lithium chloride, reference compound], the “Cell Survival (%)” value in [1] is recorded as 61.5%. In [2], the “ROS level compared with 3-NP-vehicle-treated group” value is on record as “significant decreases”. The spare respiratory capacity result in data set [3] (24 h pre-treatment) was “less effective than LiBen”. The cell survival rate in [4] is 74.0%.
In the case of `O=C([O-])c1ccccc1.[Na+]` [SB, Sodium benzoate], the “Cell Survival (%)” value in data set [1] amounted to 67.1%. Also, the “ROS level compared with 3-NP-vehicle-treated group” value in data set [2] is “significant decreases”. For the same compound, the spare respiratory capacity entry in data set [3] (24 h pre-treatment) is recorded as “less effective than LiBen”. Further, in data set [4], the cell survival rate came out at 70.7% and the “protective effect against Aβ25-35 in the presence vs absence of MK-801” value was “blocked by MK-801”. The “acceptable daily intake level” value in data set [10] is 5 mg/kg body weight.
